Where two headings read alike, the source gives them in different places.
Legend:
[1] = test system: breast cancer cells MCF-7; experiment: MTT antiproliferative assay, MCF-7 under normoxia and hypoxia; format: cell-based, human; conditions: for IC50: Homo sapiens; for HCR, hypoxic cytotoxicity ratio: IC50(N)/IC50(H): MCF-7; for antiproliferative activity, in words: MCF-7, Table 3
Method in brief: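 MTT assay on MCF-7 cells grown in high-glucose DMEM with 10% FBS, penicillin and streptomycin at 37 °C and 5% CO2. Cells were seeded at 40 000 per well, and test compound (10 mM DMSO stock) was added after 24 h; controls got solvent. Cells were kept under normoxia (21% O2) or hypoxia (1% O2). IC50 is mean ± S.D. of 3 experiments; HCR = IC50(N)/IC50(H).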

Capan-1 = experiment: Antiproliferative assay, Capan-1; format: cell-based; conditions: Homo sapiens, CAPAN-1, read-out: IC50 Capan-1
HCT-116 = experiment: Antiproliferative assay, HCT-116; format: cell-based; conditions: Homo sapiens, HCT-116, read-out: IC50 HCT-116
LN229 = experiment: Antiproliferative assay, LN229; format: cell-based; conditions: Homo sapiens, LN-229, read-out: IC50 LN229
NCI-H1975 = experiment: Antiproliferative assay, NCI-H1975; format: cell-based; conditions: Homo sapiens, NCI-H1975, read-out: IC50 NCI-H1975
DND-41 = experiment: Antiproliferative assay, DND-41; format: cell-based; conditions: Homo sapiens, DND41, read-out: IC50 DND-41
HL-60 = experiment: Antiproliferative assay, HL-60; format: cell-based; conditions: Homo sapiens, HL-60, read-out: IC50 HL-60
K562 = experiment: Antiproliferative assay, K562; format: cell-based; conditions: Homo sapiens, K562, read-out: IC50 K562
Z138 = experiment: Antiproliferative assay, Z138; format: cell-based; conditions: Homo sapiens, Z-138, read-out: IC50 Z138
hCA I = hCA I (Homo sapiens, UniProt P00915); experiment: Stopped flow CO2 hydrase assay, hCA I; format: biochemical
hCA I, sequence (P00915 whole entry): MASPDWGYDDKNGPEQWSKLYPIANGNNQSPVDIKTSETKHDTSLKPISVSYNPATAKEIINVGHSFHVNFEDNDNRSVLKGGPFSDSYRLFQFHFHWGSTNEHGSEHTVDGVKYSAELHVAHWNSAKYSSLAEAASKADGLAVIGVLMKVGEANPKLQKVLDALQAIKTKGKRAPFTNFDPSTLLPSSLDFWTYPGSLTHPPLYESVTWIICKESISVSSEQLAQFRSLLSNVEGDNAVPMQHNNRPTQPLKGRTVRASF

hCA II = hCA II (Homo sapiens, UniProt P00918); experiment: Stopped flow CO2 hydrase assay, hCA II; format: biochemical
hCA IX = hCA IX (Homo sapiens, UniProt Q16790); experiment: biochemical; format: biochemical
hCA XII = hCA XII (Homo sapiens, UniProt O43570); experiment: Stopped flow CO2 hydrase assay, hCA XII; format: biochemical
hCA XII, sequence (O43570 25-354): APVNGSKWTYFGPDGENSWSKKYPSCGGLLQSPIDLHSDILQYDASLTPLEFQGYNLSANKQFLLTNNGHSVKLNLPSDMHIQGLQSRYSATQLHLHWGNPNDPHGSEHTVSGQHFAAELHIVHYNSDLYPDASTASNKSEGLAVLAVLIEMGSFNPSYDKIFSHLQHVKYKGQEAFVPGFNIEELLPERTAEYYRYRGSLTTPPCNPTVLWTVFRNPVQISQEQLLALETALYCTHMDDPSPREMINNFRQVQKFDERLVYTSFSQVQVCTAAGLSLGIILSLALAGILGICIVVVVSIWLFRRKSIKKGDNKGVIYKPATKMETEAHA

[2] = test system: panel of tumor cell lines; experiment: Antiproliferative activity over the panel of tumor cell lines; format: cell-based, human
A431 skin cancer cells = experiment: MTT assay, A431 cells in normoxia and hypoxia; format: cell-based; conditions: for IC50: Homo sapiens, A-431, 72 h
Method in brief: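 A431 cells were cultured in high-glucose DMEM with 10% FBS and penicillin/streptomycin at 37 °C and 5% CO2, then seeded at 35 000 per well. After 24 h, test compound from a 10 mM DMSO stock was added, with solvent-only controls. Incubation lasted 72 h under normoxia or hypoxia (1% O2). Viability was read by MTT, with IC50 from the concentration-response curve.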

[3] = test system: CA IX and cleaved PARP expression in A431 cells; experiment: Immunoblotting of CA IX and cleaved PARP in A431 cells under hypoxia; format: cell-based; conditions: 24 h
Method in brief: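 A431 cells grew 24 h, then received test compound or tirapazamine reference (30 μM) in fresh medium and were held 24 h in hypoxia; the control stayed in normoxia. Lysis buffer: Tris-HCl pH 7.5, Igepal, NaCl, EDTA, DTT, PMSF, orthovanadate, protease inhibitors. Protein was measured by Bradford. Blots: 10% reducing SDS-PAGE, nitrocellulose, milk/TBS-Tween block, primary antibodies overnight at 4 °C, GAPDH loading control, HRP anti-rabbit, ECL.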

## N#Cc1c(-c2ccccc2)[n+]([O-])c2cc(S(N)(=O)=O)ccc2[n+]1[O-] [Compound 7a, 3-Phenyl-6-sulfamoylquinoxaline-2-carbonitrile 1,4-dioxide]
[1]; MCF7, read-out: IC50 H
  IC50: 0.9 ± 0.3 µM
[1]; MCF7, read-out: IC50 N
  IC50: 3.5 ± 0.2 µM
[1]
  HCR, hypoxic cytotoxicity ratio: IC50(N)/IC50(H): 3.9
Capan-1
  IC50: 7.5 ± 0.4 µM
HCT-116
  IC50: 47.9 ± 2.3 µM
LN229
  IC50: 38.8 ± 1.9 µM
NCI-H1975
  IC50: 19.9 ± 0.9 µM
DND-41
  IC50: 0.8 ± 0.05 µM
HL-60
  IC50: 2.3 ± 0.1 µM
K562
  IC50: 10.8 ± 0.5 µM
Z138
  IC50: 8.7 ± 0.4 µM
hCA I
  Ki: 0.0491 ± 0.003 µM
hCA II
  Ki: 0.0027 ± 0.0002 µM
hCA IX
  Ki: 2.4 ± 0.096 µM
hCA XII
  Ki: 0.089 ± 0.007 µM

## N#Cc1c(-c2ccc(Cl)cc2)[n+]([O-])c2cc(S(N)(=O)=O)ccc2[n+]1[O-] [Compound 7b, 3-(4-Chlorophenyl)-6-sulfamoylquinoxaline-2-carbonitrile 1,4-dioxide]
[1]; MCF7, read-out: IC50 H
  IC50: 0.8 ± 0.2 µM
[1]; MCF7, read-out: IC50 N
  IC50: 1.8 ± 0.2 µM
[1]
  HCR, hypoxic cytotoxicity ratio: IC50(N)/IC50(H): 2.2
Capan-1
  IC50: 1.8 ± 0.1 µM
HCT-116
  IC50: 34.3 ± 1.7 µM
LN229
  IC50: 24 ± 1.2 µM
NCI-H1975
  IC50: 13.9 ± 0.7 µM
DND-41
  IC50: 5.4 ± 0.3 µM
HL-60
  IC50: 2 ± 0.1 µM
K562
  IC50: 29.7 ± 1.5 µM
Z138
  IC50: 2.5 ± 0.2 µM
hCA I
  Ki: 0.0537 ± 0.0015 µM
hCA II
  Ki: 0.0051 ± 0.0003 µM
hCA IX
  Ki: 0.429 ± 0.021 µM
hCA XII
  Ki: 0.178 ± 0.009 µM
[2]; all tested cell lines except DND-41
  enhancement of cytotoxicity compared to unsubstituted analogue 7a: 1.2 to 6.8 times

## N#Cc1c(-c2ccco2)[n+]([O-])c2cc(S(N)(=O)=O)ccc2[n+]1[O-] [Compound 7c, 3-(Furan-2-yl)-6-sulfamoylquinoxaline-2-carbonitrile 1,4-dioxide]
[1]; MCF7, read-out: IC50 H
  IC50: > 25 µM
[1]; MCF7, read-out: IC50 N
  IC50: > 25 µM
[1]
  antiproliferative activity, in words: complete loss of activity
Capan-1
  IC50: > 100 µM
HCT-116
  IC50: > 100 µM
LN229
  IC50: > 100 µM
NCI-H1975
  IC50: > 100 µM
DND-41
  IC50: > 100 µM
HL-60
  IC50: > 100 µM
K562
  IC50: > 100 µM
Z138
  IC50: > 100 µM
hCA I
  Ki: 0.038 ± 0.0011 µM
hCA II
  Ki: 0.0044 ± 0.0002 µM
hCA IX
  Ki: > 10 µM
  activity against CA IX, in words: complete loss of activity
hCA XII
  Ki: > 10 µM
  activity against CA XII, in words: inactive

## N#Cc1c(-c2cccs2)[n+]([O-])c2cc(S(N)(=O)=O)ccc2[n+]1[O-] [Compound 7d, 6-Sulfamoyl-3-(thiophen-2-yl)quinoxaline-2-carbonitrile 1,4-dioxide]
[1]; MCF7, read-out: IC50 H
  IC50: > 25 µM
[1]; MCF7, read-out: IC50 N
  IC50: > 25 µM
[1]
  antiproliferative activity, in words: complete loss of activity
Capan-1
  IC50: > 100 µM
HCT-116
  IC50: > 100 µM
LN229
  IC50: 98.8 ± 4.9 µM
NCI-H1975
  IC50: > 100 µM
DND-41
  IC50: 44.8 ± 2.2 µM
HL-60
  IC50: 72.4 ± 3.6 µM
K562
  IC50: > 100 µM
Z138
  IC50: > 100 µM
hCA I; read-out: Ki hCA I, mean from three experiments, stopped flow CO2 hydrase assay
  Ki: 0.0417 ± 0.002 µM
hCA II; read-out: Ki hCA II, mean from three experiments, stopped flow CO2 hydrase assay
  Ki: 0.0042 ± 0.0001 µM
hCA IX
  activity against CA IX, in words: complete loss of activity
hCA IX; read-out: Ki hCA IX, mean from three experiments, stopped flow CO2 hydrase assay
  Ki: > 10 µM

## CCOC(=O)c1c(-c2ccccc2)[n+]([O-])c2cc(S(N)(=O)=O)ccc2[n+]1[O-] [Compound 7e, 2-(Ethoxycarbonyl)-3-phenyl-6-sulfamoylquinoxaline 1,4-dioxide]
[1]; MCF7, read-out: IC50 H
  IC50: 0.9 ± 0.06 µM
[1]; MCF7, read-out: IC50 N
  IC50: 4 ± 0.6 µM
[1]
  HCR, hypoxic cytotoxicity ratio: IC50(N)/IC50(H): 4.7
Capan-1
  IC50: 6 ± 0.3 µM
HCT-116
  IC50: > 100 µM
LN229
  IC50: 87 ± 4.3 µM
NCI-H1975
  IC50: 47.4 ± 2.3 µM
DND-41
  IC50: 28.2 ± 1.4 µM
HL-60
  IC50: 52.7 ± 2.6 µM
K562
  IC50: 52.6 ± 2.1 µM
Z138
  IC50: 15.3 ± 0.8 µM
hCA I
  Ki: 0.0424 ± 0.0019 µM
hCA II
  Ki: 0.0054 ± 0.0003 µM
hCA IX
  Ki: 0.257 ± 0.014 µM
hCA XII
  Ki: 0.252 ± 0.014 µM

## CCOC(=O)c1c(C)[n+]([O-])c2cc(S(N)(=O)=O)ccc2[n+]1[O-] [Compound 7f, 2-(Ethoxycarbonyl)-3-methyl-6-sulfamoylquinoxaline 1,4-dioxide]
[1]; MCF7, read-out: IC50 H
  IC50: 4.3 ± 0.3 µM
[1]; MCF7, read-out: IC50 N
  IC50: 10.5 ± 1.2 µM
[1]
  HCR, hypoxic cytotoxicity ratio: IC50(N)/IC50(H): 2.4
Capan-1
  IC50: 1.7 ± 0.1 µM
HCT-116
  IC50: 2.7 ± 0.1 µM
LN229
  IC50: 35.9 ± 1.8 µM
NCI-H1975
  IC50: 33.3 ± 1.7 µM
DND-41
  IC50: 10.3 ± 0.5 µM
HL-60
  IC50: 32.6 ± 1.6 µM
K562
  IC50: 26 ± 1.3 µM
Z138
  IC50: 3.3 ± 1.7 µM
hCA I
  Ki: 0.063 ± 0.0031 µM
hCA II
  Ki: 0.008 ± 0.0003 µM
hCA IX
  Ki: > 10 µM
  activity against CA IX, in words: did not exhibit any inhibitory activity
hCA XII
  Ki: 0.0564 ± 0.004 µM
[2]; Table 4 cell lines
  enhancement of tumor cell growth inhibition compared to compound 7e: 1.4–40 times

## CC(=O)c1c(C)[n+]([O-])c2cc(S(N)(=O)=O)ccc2[n+]1[O-] [Compound 7g, 2-Acetyl-3-methyl-6-sulfamoylquinoxaline 1,4-dioxide]
[1]; MCF7, read-out: IC50 H
  IC50: 6.9 ± 0.3 µM
[1]; MCF7, read-out: IC50 N
  IC50: 7.1 ± 0.2 µM
[1]
  HCR, hypoxic cytotoxicity ratio: IC50(N)/IC50(H): 1.1
Capan-1
  IC50: 38.3 ± 1.9 µM
HCT-116
  IC50: 69.6 ± 3.5 µM
LN229
  IC50: > 100 µM
NCI-H1975
  IC50: 66.1 ± 3.3 µM
DND-41
  IC50: 66.9 ± 3.3 µM
HL-60
  IC50: 85.9 ± 4.3 µM
K562
  IC50: 94.8 ± 4.7 µM
Z138
  IC50: 44.3 ± 2.2 µM
hCA I
  Ki: 0.0657 ± 0.0024 µM
hCA II
  Ki: 0.0074 ± 0.0002 µM
hCA IX
  Ki: 0.0422 ± 0.004 µM
hCA XII
  Ki: 0.24 ± 0.013 µM
A431 skin cancer cells; A431, 50 μM, normoxia, 72 h
  decrease in cell survival: approximately 40%
A431 skin cancer cells; read-out: IC50 A431, hypoxia
  IC50: ~11 µM
A431 skin cancer cells; read-out: IC50 A431, normoxia
  IC50: > 50 µM
[3]
  CA IX expression: dose-dependent reduction in CA IX expression
  cleaved PARP (marker of apoptosis): accumulation of cleaved PARP
[2]; Table 4 cell lines
  decrease in activity compared to 2-ethoxycarbonyl analogue 7f: 2–25 fold
